Measured values: ChEMBL document CHEMBL5724801, “EUbOPEN Chemogenomics Library - Multiplex” (2024)
Values joined by “and” are separate entries in the source; they are usually repeats but may differ in a detail not shown here. Identical values can stand only once.

Test system: HEK-293T
Experiment: Multiplex assay against HEK293T
Format: toxicity, cell-based
Conditions: human
Summary of the method: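 Phenotypes for tubulin, mitochondrial mass and membrane permeability are expressed as per cents of healthy-nucleus cells. Cells were stained live at seeding with Hoechst33342, BioTracker Green Microtubule Cytoskeleton Dye, MitoTracker Red and Annexin V Alexa Fluor 680, then imaged after compound addition on a CQ1 microscope at 37°C and 5% CO2. Machine-learning gating in CellPathfinder separated Hoechst high-intensity objects from normal cells, divided normal cells by nuclear state (healthy, pyknosed, fragmented) and divided pyknosed cells into mitotic or apoptotic.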

[1] = 12 h, 1 µM, compound concentration 1 uM
[2] = 12 h, 10 µM, compound concentration 10 uM
[3] = 24 h, 1 µM, compound concentration 1 uM
[4] = 24 h, 10 µM, compound concentration 10 uM
[5] = 48 h, 1 µM, compound concentration 1 uM
[6] = 48 h, 10 µM, compound concentration 10 uM

`S=C(NCCCc1c[nH]cn1)NCCCN(Cc1ccc(Cl)c(Cl)c1)c1ccc(Br)cn1` was tested, and the “Population Apoptotic (%)” value [1] was 39% and 53%, the “Population Fragmented Nuclei (%)” value [1] was 8% and 5% and the “Population Healthy Nuclei (%)” value [1] was 78% and 79%. The “Population Hoechst High Intensity Objects (%)” value [1] was 17% and 6%, the “Population Membrane Permeable-Phenotype (%)” value [1] was 0% and the “Population Mitochondria Different-Phenotype (%)” value [1] was 50% and 58%. The “Population Mitotic Cells (%)” value [1] was 60% and 46%, the “Population Normal (%)” value [1] was 82% and 93% and the “Population Pyknosed Nuclei (%)” value [1] was 13% and 14%. The “Population Tubulin-Different-Phenotype (%)” value [1] was 36% and 35%, the “Total Cell Count” value [1] was 378 and 294 and the “Population Apoptotic (%)” value [2] was 90% and 77%. The “Population Fragmented Nuclei (%)” value [2] was 4% and 8%, the “Population Healthy Nuclei (%)” value [2] was 57% and 71% and the “Population Hoechst High Intensity Objects (%)” value [2] was 33% and 19%. For the same compound, the “Population Membrane Permeable-Phenotype (%)” value [2] was 0%, the “Population Mitochondria Different-Phenotype (%)” value [2] was 77% and 84% and the “Population Mitotic Cells (%)” value [2] was 9% and 22%. For the same compound, the “Population Normal (%)” value [2] was 66% and 80%, the “Population Pyknosed Nuclei (%)” value [2] was 38% and 19% and the “Population Tubulin-Different-Phenotype (%)” value [2] was 78%. The “Total Cell Count” value [2] was 242 and 229, the “Population Apoptotic (%)” value [3] was 39% and 41% and the “Population Fragmented Nuclei (%)” value [3] was 10% and 9%. For the same compound, the “Population Healthy Nuclei (%)” value [3] was 73% and 81%, the “Population Hoechst High Intensity Objects (%)” value [3] was 22% and 13% and the “Population Membrane Permeable-Phenotype (%)” value [3] was 0%. The “Population Mitochondria Different-Phenotype (%)” value [3] was 45% and 48%, the “Population Mitotic Cells (%)” value [3] was 60% and 58% and the “Population Normal (%)” value [3] was 77% and 86%. The “Population Pyknosed Nuclei (%)” value [3] was 16% and 9%, the “Population Tubulin-Different-Phenotype (%)” value [3] was 32% and the “Total Cell Count” value [3] was 326 and 301. For the same compound, the “Population Apoptotic (%)” value [4] was 85% and 82%, the “Population Fragmented Nuclei (%)” value [4] was 11% and 16% and the “Population Healthy Nuclei (%)” value [4] was 49% and 59%. For the same compound, the “Population Hoechst High Intensity Objects (%)” value [4] was 48% and 39%, the “Population Membrane Permeable-Phenotype (%)” value [4] was 1% and 0% and the “Population Mitochondria Different-Phenotype (%)” value [4] was 75% and 82%. For the same compound, the “Population Mitotic Cells (%)” value [4] was 14% and 17%, the “Population Normal (%)” value [4] was 51% and 61% and the “Population Pyknosed Nuclei (%)” value [4] was 39% and 23%. For the same compound, the “Population Tubulin-Different-Phenotype (%)” value [4] was 78%, the “Total Cell Count” value [4] was 237 and 200 and the “Population Apoptotic (%)” value [5] was 47% and 36%. For the same compound, the “Population Fragmented Nuclei (%)” value [5] was 14% and 17%, the “Population Healthy Nuclei (%)” value [5] was 65% and 73% and the “Population Hoechst High Intensity Objects (%)” value [5] was 36% and 27%. The “Population Membrane Permeable-Phenotype (%)” value [5] was 3% and 0%, the “Population Mitochondria Different-Phenotype (%)” value [5] was 38% and 32% and the “Population Mitotic Cells (%)” value [5] was 52% and 63%. For the same compound, the “Population Normal (%)” value [5] was 63% and 72%, the “Population Pyknosed Nuclei (%)” value [5] was 19% and 9% and the “Population Tubulin-Different-Phenotype (%)” value [5] was 29% and 19%. For the same compound, the “Total Cell Count” value [5] was 307 and 277, the “Population Apoptotic (%)” value [6] was 84% and 75% and the “Population Fragmented Nuclei (%)” value [6] was 23% and 21%. For the same compound, the “Population Healthy Nuclei (%)” value [6] was 23%, the “Population Hoechst High Intensity Objects (%)” value [6] was 75% and 67% and the “Population Membrane Permeable-Phenotype (%)” value [6] was 0%. For the same compound, the “Population Mitochondria Different-Phenotype (%)” value [6] was 86% and 80%, the “Population Mitotic Cells (%)” value [6] was 15% and 25% and the “Population Normal (%)” value [6] was 24% and 32%. For the same compound, the “Population Pyknosed Nuclei (%)” value [6] was 52% and 55%, the “Population Tubulin-Different-Phenotype (%)” value [6] was 53% and 40% and the “Total Cell Count” value [6] was 256 and 203.

With `CCCCC(=O)N(Cc1ccc(-c2ccccc2-c2nnn[nH]2)cc1)[C@H](C(=O)O)C(C)C` the “Population Apoptotic (%)” value [1] was 44% and 40%, the “Population Fragmented Nuclei (%)” value [1] was 7% and 6% and the “Population Healthy Nuclei (%)” value [1] was 80% and 74%. The “Population Hoechst High Intensity Objects (%)” value [1] was 9% and 11%, the “Population Membrane Permeable-Phenotype (%)” value [1] was 0% and the “Population Mitochondria Different-Phenotype (%)” value [1] was 36% and 49%. The “Population Mitotic Cells (%)” value [1] was 55% and 59%, the “Population Normal (%)” value [1] was 90% and 88% and the “Population Pyknosed Nuclei (%)” value [1] was 12% and 18%. The “Population Tubulin-Different-Phenotype (%)” value [1] was 16% and 21%, the “Total Cell Count” value [1] was 469 and 290 and the “Population Apoptotic (%)” value [2] was 21% and 51%. The “Population Fragmented Nuclei (%)” value [2] was 7% and 5%, the “Population Healthy Nuclei (%)” value [2] was 83% and 81% and the “Population Hoechst High Intensity Objects (%)” value [2] was 5% and 10%. For the same compound, the “Population Membrane Permeable-Phenotype (%)” value [2] was 0%, the “Population Mitochondria Different-Phenotype (%)” value [2] was 30% and 63% and the “Population Mitotic Cells (%)” value [2] was 78% and 48%. For the same compound, the “Population Normal (%)” value [2] was 94% and 89%, the “Population Pyknosed Nuclei (%)” value [2] was 8% and 13% and the “Population Tubulin-Different-Phenotype (%)” value [2] was 19%. The “Total Cell Count” value [2] was 507 and 310, the “Population Apoptotic (%)” value [3] was 30% and 32% and the “Population Fragmented Nuclei (%)” value [3] was 11% and 9%. For the same compound, the “Population Healthy Nuclei (%)” value [3] was 78% and 82%, the “Population Hoechst High Intensity Objects (%)” value [3] was 5% and 6% and the “Population Membrane Permeable-Phenotype (%)” value [3] was 0%. For the same compound, the “Population Mitochondria Different-Phenotype (%)” value [3] was 21% and 26%, the “Population Mitotic Cells (%)” value [3] was 70% and 67% and the “Population Normal (%)” value [3] was 94% and 93%. For the same compound, the “Population Pyknosed Nuclei (%)” value [3] was 10% and 8%, the “Population Tubulin-Different-Phenotype (%)” value [3] was 12% and the “Total Cell Count” value [3] was 630 and 429. For the same compound, the “Population Apoptotic (%)” value [4] was 20% and 35%, the “Population Fragmented Nuclei (%)” value [4] was 9% and the “Population Healthy Nuclei (%)” value [4] was 82%. For the same compound, the “Population Hoechst High Intensity Objects (%)” value [4] was 5% and 7%, the “Population Membrane Permeable-Phenotype (%)” value [4] was 0% and the “Population Mitochondria Different-Phenotype (%)” value [4] was 19% and 30%. The “Population Mitotic Cells (%)” value [4] was 79% and 64%, the “Population Normal (%)” value [4] was 94% and 92% and the “Population Pyknosed Nuclei (%)” value [4] was 7%. For the same compound, the “Population Tubulin-Different-Phenotype (%)” value [4] was 11% and 13%, the “Total Cell Count” value [4] was 663 and 420 and the “Population Apoptotic (%)” value [5] was 18% and 19%. For the same compound, the “Population Fragmented Nuclei (%)” value [5] was 13% and 14%, the “Population Healthy Nuclei (%)” value [5] was 80% and 79% and the “Population Hoechst High Intensity Objects (%)” value [5] was 2% and 3%. The “Population Membrane Permeable-Phenotype (%)” value [5] was 1% and 0%, the “Population Mitochondria Different-Phenotype (%)” value [5] was 12% and 16% and the “Population Mitotic Cells (%)” value [5] was 81% and 80%. For the same compound, the “Population Normal (%)” value [5] was 97% and 96%, the “Population Pyknosed Nuclei (%)” value [5] was 5% and 6% and the “Population Tubulin-Different-Phenotype (%)” value [5] was 7% and 9%. For the same compound, the “Total Cell Count” value [5] was 1024 and 653, the “Population Apoptotic (%)” value [6] was 14% and 15% and the “Population Fragmented Nuclei (%)” value [6] was 14%. The “Population Healthy Nuclei (%)” value [6] was 81% and 78%, the “Population Hoechst High Intensity Objects (%)” value [6] was 1% and 2% and the “Population Membrane Permeable-Phenotype (%)” value [6] was 2% and 0%. The “Population Mitochondria Different-Phenotype (%)” value [6] was 8% and 17%, the “Population Mitotic Cells (%)” value [6] was 85% and 84% and the “Population Normal (%)” value [6] was 98% and 97%. For the same compound, the “Population Pyknosed Nuclei (%)” value [6] was 3% and 7%, the “Population Tubulin-Different-Phenotype (%)” value [6] was 8% and the “Total Cell Count” value [6] was 1205 and 623.
